# According to ChEMBL document CHEMBL1154463, “Synthesis and induction of G0-G1 phase arrest with apoptosis of 3,5-dimethyl-6-phenyl-8-(trifluoromethyl)-5,6-dihydropyrazolo[3,4-f][1,2,3,5]tetrazepin-4(3H)-one” (Eur J Med Chem, 2008):
# Structures can show the parent of a compound that is named as a salt. Active and inactive are the calls of the source. The calls are words filed in the database; no cut-off is given here.
# What was measured:
# K562 [1] = assay: Induction of apoptosis in human K562 cells after 48 hrs; type: functional, cell-based; details: K562, 48 h
# HL-60 [2] = assay: Induction of apoptosis in human HL60 cells after 48 hrs; type: functional, cell-based; details: HL-60, 48 h
# How it was run: (§1)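 Cells exposed 48 h to a range of concentrations, then 2 × 10⁵ cells pelleted (300 × g) and stained with acridine orange and ethidium bromide ([…]). Read by fluorescence microscopy under oil immersion. Apoptosis scored by perinuclear chromatin condensation and apoptotic bodies, counting ≥300 cells. AC50 = concentration giving 50% apoptotic cells. Bars: SE.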
# HL-60 [3] = assay: Induction of apoptosis in multidrug resistant human HL60 cells after 48 hrs; type: functional, cell-based; details: HL-60, 48 h; how it was run: as §1
# HL-60 [4] = assay: human HL60 cells after 48 hrs; details: HL-60, 48 h
# K562 [5] = assay: Induction of apoptosis in imatinib mesylate-resistant human K562 cells after 48 hrs; type: functional, cell-based; how it was run: as §1
# HL-60 [6] = assay: Cytotoxicity against human HL60 cells after 48 hrs by trypan blue exclusion method; type: functional, cell-based; details: HL-60, 48 h
# How it was run: (§2)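 2 × 10⁵ cells in 1 ml complete medium treated with a range of concentrations, added as freshly prepared DMSO solution (final DMSO ≤0.3% v/v), for 48 h. Viable cells counted and expressed as percent of untreated control proliferation; IC50 = concentration inhibiting 50% of growth, from 48 h exposure. Bars: SE.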
# HL-60 [7] = assay: Cytotoxicity against multidrug-resistant human HL60 cells after 48 hrs by trypan blue exclusion method; type: functional, cell-based; details: HL-60, 48 h; how it was run: as §2
# K562 [8] = assay: Cytotoxicity against human K562 cells after 48 hrs by trypan blue exclusion method; type: functional, cell-based; details: K562, 48 h; how it was run: as §2
# K562 [9] = assay: Cytotoxicity against imatinib mesylate-resistant human K562 cells after 48 hrs by trypan blue exclusion method; type: functional, cell-based; details: K562, 48 h; how it was run: as §2
# K562 [10] = assay: Cell cycle arrest in human K562 cells assessed as accumulation at GO-G1 phase after 24 hrs by flow cytometry; type: functional, cell-based
# How it was run: (§3)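 K562 cells cultured 24 h and 48 h without compound or at 25, 50 or […] (unit as printed). Cells washed in ice-cold PBS, resuspended at 10⁶/ml in hypotonic propidium iodide ([…])/0.03% v/v NP-40 in 0.1% sodium citrate for 30 min. DNA content read by flow cytometry as single-parameter histograms; G0–G1 and sub-G0–G1 fractions taken as percent of cells.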
# K562 [11] = assay: Induction of apoptosis in human K562 cells assessed as accumulation at sub GO-G1 phase accumulation after 24 hrs by flow cytometry; type: functional, cell-based; how it was run: as §3
# K562 [12] = assay: Cell cycle arrest in human K562 cells assessed as accumulation at GO-G1 phase at 50 uM after 24 hrs by flow cytometry; type: functional; how it was run: as §3
# K562 [13] = assay: Cell cycle arrest in human K562 cells assessed as accumulation at GO-G1 phase at 50 uM after 48 hrs by flow cytometry; type: functional; how it was run: as §3
# K562 [14] = assay: Induction of apoptosis in human K562 cells assessed as accumulation at sub GO-G1 phase accumulation at 50 uM after 24 hrs by flow cytometry; type: functional; how it was run: as §3
# K562 [15] = assay: Induction of apoptosis in human K562 cells assessed as accumulation at sub GO-G1 phase accumulation at 50 uM after 48 hrs by flow cytometry; type: functional; how it was run: as §3
compound,measurement,setting,value
Cc1ccc(NC(=O)c2ccc(CN3CCN(C)CC3)cc2)cc1Nc1nccc(-c2cccnc2)n1 [IMATINIB MESYLATE],AC50,K562 [1],62 µM
COc1cc([C@@H]2c3cc4c(cc3[C@@H](O[C@@H]3O[C@@H]5CO[C@@H](C)O[C@H]5[C@H](O)[C@H]3O)[C@H]3COC(=O)[C@H]23)OCO4)cc(OC)c1O [ETOPOSIDE],AC50,HL-60 [2],0.4 µM
same,AC50,HL-60 [3],> 400 µM
COc1cccc2c1C(=O)c1c(O)c3c(c(O)c1C2=O)C[C@@](O)(C(C)=O)C[C@@H]3O[C@H]1C[C@H](N)[C@H](O)[C@H](C)O1 [DAUNORUBICIN],AC50,HL-60 [3],38 µM
same,AC50,HL-60 [4],0.1 µM
CS(=O)(=O)OCCCCOS(C)(=O)=O,Activity,K562 [5],Active
CN1N=Nc2c(C(F)(F)F)nn(-c3ccccc3)c2N(C)C1=O,IC50,HL-60 [6],21 µM
same,IC50,HL-60 [7],30 µM
same,IC50,K562 [8],40 µM
same,IC50,K562 [9],38 µM
same,AC50,HL-60 [2],36 µM
same,AC50,HL-60 [3],38 µM
same,AC50,K562 [1],57 µM
same,AC50,"K562 [5]; K562, 48 h",62 µM
same,Activity,K562 [10],Dose-dependent effect
same,Activity,K562 [11],inactive
same,Activity,K562 [12],60.7%
same,Activity,K562 [13],28.7%
same,Activity,K562 [14],5%
same,Activity,K562 [15],52.2%
